Assay [1] deals with Acinetobacter baumannii. Nature of the assay: Antibacterial activity against Acinetobacter baumannii PR476 producing OXA-24/40 by broth microdilution method. The format is functional. On the technique in general: Dilution methods test growth across graded concentrations, often in twofold steps.
The subject of assay [2] is Klebsiella pneumoniae. The assay can be described thus: Antibacterial activity against Klebsiella pneumoniae 977/1916 producing KPC-3 by broth microdilution method. Format: functional.
The test system of assay [3] is Klebsiella pneumoniae. Nature of the assay: Antibacterial activity against Klebsiella pneumoniae 660/1568 producing KPC-3 by broth microdilution method. Format: functional.
The subject of assay [4] is Acinetobacter baumannii. The assay can be described thus: Antibacterial activity against ADC deleted Acinetobacter baumannii transfected with pWH1266 producing OXA-24/40 by broth microdilution method. Format: functional.
In assay [5] the test system is Acinetobacter baumannii. The assay can be described thus: Antibacterial activity against Acinetobacter baumannii NCTC 13303 producing OXA-26/51 infected in sc dosed Swiss albino mouse administered 1 hr post infection and measured upto 7 days. The settings on record: NCTC 13303, 168 h; for ED50: read-out: PD50.
In assay [6] the test system is Acinetobacter baumannii. The assay can be described thus: Antibacterial activity against Acinetobacter baumannii NCTC 13301 producing OXA-23/51 infected in sc dosed Swiss albino mouse administered 1 hr post infection and measured upto 7 days. The format is functional. The settings on record: for ED90 / ED50: NCTC 13301, 168 h, time <= 7 day; for ED50: read-out: PD50. An outline of the steps: (§1)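 Peritonitis model: male and female Swiss albino mice infected intraperitoneally with 3.5×10^5 to 3×10^6 CFU/mouse in 5% hog gastric mucin (lethal to untreated mice within 24 h). […] Survival followed 7 days; PD50/PD90 by probit analysis.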

Assay [7] has as its system Acinetobacter baumannii. The assay can be described thus: Antibacterial activity against Acinetobacter baumannii SL04 producing OXA-23/51 infected in Swiss mouse model of neutropenic lung infection.
For assay [8], the system named is Acinetobacter baumannii. Nature of the assay: Antibacterial activity against Acinetobacter baumannii SL46 producing OXA-23/51 infected in sc dosed Swiss albino mouse administered 1 hr post infection and measured upto 7 days. The settings on record: SL46, 168 h.
In a further assay the test system is Escherichia coli. The assay can be described thus: Antibacterial activity against Escherichia coli DH10B transfected with pBC SK (-) OXA-48 by broth microdilution method. The format is functional.
The subject of assay [9] is Acinetobacter baumannii. The assay can be described thus: Antibacterial activity against Acinetobacter baumannii NCTC 13303 producing OXA-26/51 infected in sc dosed Swiss albino mouse administered 1 hr post infection and measured upto 7 days. The format is functional. The settings on record: NCTC 13303, 168 h, time <= 7 day. An outline of the steps: as §1
Assay [10] deals with Acinetobacter baumannii. The assay can be described thus: Antibacterial activity against Acinetobacter baumannii SL46 producing OXA-23/51 infected in sc dosed Swiss albino mouse administered 1 hr post infection and measured upto 7 days. The format is functional. The settings on record: SL46, 168 h, time <= 7 day. An outline of the steps:
as §1

Assay [11] concerns Acinetobacter baumannii. The assay can be described thus: Antibacterial activity against Acinetobacter baumannii SL04 producing OXA-23/51 infected in Swiss mouse model of neutropenic lung infection assessed as reduction in log10CFU at 50 mg/kg.

Values after ≈ are worked out from the molar mass of the structure shown.

In general, MIC refers to the lowest concentration that inhibits growth of the organism. Low readings indicate inhibition by little substance, high ones a need for much substance. Take `C[C@@H](O)[C@H]1C(=O)N2C(C(=O)O)=C(S[C@@H]3CN[C@H](C(=O)N(C)C)C3)[C@H](C)[C@H]12` [MEROPENEM]: the MIC was 0.25 µg/mL (≈ 0.652 µM) against Acinetobacter baumannii [1]; 1 µg/mL (≈ 2.61 µM) in the assay with Klebsiella pneumoniae [2]; 2 µg/mL (≈ 5.22 µM) with Klebsiella pneumoniae [3]; above 16 µg/mL in the assay on Acinetobacter baumannii [4]; 64 µg/mL (≈ 167 µM) in the assay with Acinetobacter baumannii [7]; 8 µg/mL (≈ 20.9 µM) against Escherichia coli. Besides, the ED90 stood at 50 mg/kg in the assay on Acinetobacter baumannii [5], 25 mg/kg in the assay with Acinetobacter baumannii [6] and 50 mg/kg in the assay on Acinetobacter baumannii [8]. The ED50 with Acinetobacter baumannii [5] came out at 50 mg/kg; in the assay with Acinetobacter baumannii [6] it was 25 mg/kg; in the assay on Acinetobacter baumannii [8] (read-out: PD50), 50 mg/kg.

On to `CO/N=C(\C(=O)N[C@@H]1C(=O)N2C(C(=O)[O-])=C(C[N+]3(C)CCCC3)CS[C@H]12)c1csc(N)n1`, for which the ED90 was 50 mg/kg with Acinetobacter baumannii [9], 50 mg/kg in the assay with Acinetobacter baumannii [10] and above 100 mg/kg in the assay on Acinetobacter baumannii [6]. Further, the figures for the ED50 with Acinetobacter baumannii [9] (read-out: PD50), with Acinetobacter baumannii [10] (read-out: PD50) and in the assay on Acinetobacter baumannii [6] were 50 mg/kg, 50 mg/kg and above 100 mg/kg, respectively. For the same compound, in the assay with Acinetobacter baumannii [1], the MIC turned out to be 1 µg/mL (≈ 2.08 µM). In addition, in the assay with Acinetobacter baumannii [11], the Activity is given as 0.98 log10CFU.

On to COLISTIN, for which, in the assay with Acinetobacter baumannii [6] (time <= 7.0 day), the PD50 came to 16.6 mg/kg.

For `C[C@@H](O)[C@H]1C(=O)N2C(C(=O)O)=C(SCCNC=N)C[C@H]12` [IMIPENEM ANHYDROUS], the minimum inhibitory concentration (MIC) against Acinetobacter baumannii [7] came to 64 µg/mL (≈ 214 µM).

For the compound `CN(C)c1cc(NC(=O)CNC(C)(C)C)c(O)c2c1C[C@H]1C[C@H]3[C@H](N(C)C)C(O)=C(C(N)=O)C(=O)[C@@]3(O)C(O)=C1C2=O` [TIGECYCLINE], the ED90 in the assay on Acinetobacter baumannii [5] and in the assay with Acinetobacter baumannii [6] was above 6.25 mg/kg each time. In addition, the ED50 in the assay on Acinetobacter baumannii [5] and with Acinetobacter baumannii [6] was above 6.25 mg/kg throughout. For the same compound, the MIC in the assay with Acinetobacter baumannii [7] came out at 4 µg/mL (≈ 6.83 µM).

Values taken from ChEMBL document CHEMBL5247575 (J Med Chem, 2018).
